Reference: ChEMBL document CHEMBL3352666, “Human Toll-like receptor 8-selective agonistic activities in 1-alkyl-1H-benzimidazol-2-amines” (J Med Chem, 2014)
Active and inactive are the calls of the source.

Assays:
Format in all cases: cell-based
[1] = molecular target: T1, Nucleotide-binding oligomerization domain-containing protein 1 (Homo sapiens) (UniProt Q9Y239); assay: Agonist activity at human NOD1 stably expressed in HEK293 cells co-expressing secreted alkaline phosphatase assessed as NF-kappaB induction by liquid handler-assisted reporter gene assay
T1 sequence (whole entry): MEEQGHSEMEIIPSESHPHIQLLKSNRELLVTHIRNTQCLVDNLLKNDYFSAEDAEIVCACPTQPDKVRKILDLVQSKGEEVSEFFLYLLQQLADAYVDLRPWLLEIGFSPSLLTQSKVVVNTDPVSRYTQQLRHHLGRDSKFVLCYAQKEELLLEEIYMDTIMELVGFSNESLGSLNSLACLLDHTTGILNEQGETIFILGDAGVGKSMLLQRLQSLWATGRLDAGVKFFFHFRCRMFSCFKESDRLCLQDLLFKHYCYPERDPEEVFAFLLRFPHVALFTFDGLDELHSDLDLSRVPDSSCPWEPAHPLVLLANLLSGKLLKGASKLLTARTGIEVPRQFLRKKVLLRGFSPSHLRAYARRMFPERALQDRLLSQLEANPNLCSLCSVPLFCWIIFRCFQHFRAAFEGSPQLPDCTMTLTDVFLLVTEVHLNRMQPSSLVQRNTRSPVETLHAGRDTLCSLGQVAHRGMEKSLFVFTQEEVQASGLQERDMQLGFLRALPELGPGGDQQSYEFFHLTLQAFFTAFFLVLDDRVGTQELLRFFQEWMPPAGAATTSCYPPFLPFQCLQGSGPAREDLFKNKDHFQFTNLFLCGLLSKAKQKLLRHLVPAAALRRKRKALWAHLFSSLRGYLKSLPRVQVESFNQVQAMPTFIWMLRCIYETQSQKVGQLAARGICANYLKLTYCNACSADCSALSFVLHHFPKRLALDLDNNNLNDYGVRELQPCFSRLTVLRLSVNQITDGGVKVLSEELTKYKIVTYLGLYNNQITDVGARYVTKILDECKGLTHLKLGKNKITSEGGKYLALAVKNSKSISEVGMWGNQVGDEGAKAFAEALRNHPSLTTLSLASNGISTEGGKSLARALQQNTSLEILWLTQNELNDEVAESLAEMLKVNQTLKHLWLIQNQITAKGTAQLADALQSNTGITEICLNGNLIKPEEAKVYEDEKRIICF
Method in brief: (§1)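 HEK293 reporter cells stably co-transfected with the respective human TLR or NOD receptor plus NF-κB/AP-1-driven secreted alkaline phosphatase, kept in selection medium. About 10^5 cells/ml were incubated with graded concentrations of test compound in 384-well format. Supernatant sAP was read colorimetrically at 620 nm with an alkaline phosphatase-specific chromogen in detection medium.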

[2] = molecular target: T2, Toll-like receptor 9 (Homo sapiens) (UniProt Q9NR96); assay: Agonist activity at human TLR9 stably expressed in HEK293 cells co-expressing secreted alkaline phosphatase assessed as NF-kappaB induction by liquid handler-assisted reporter gene assay; method in brief: as §1
T2 sequence (whole entry): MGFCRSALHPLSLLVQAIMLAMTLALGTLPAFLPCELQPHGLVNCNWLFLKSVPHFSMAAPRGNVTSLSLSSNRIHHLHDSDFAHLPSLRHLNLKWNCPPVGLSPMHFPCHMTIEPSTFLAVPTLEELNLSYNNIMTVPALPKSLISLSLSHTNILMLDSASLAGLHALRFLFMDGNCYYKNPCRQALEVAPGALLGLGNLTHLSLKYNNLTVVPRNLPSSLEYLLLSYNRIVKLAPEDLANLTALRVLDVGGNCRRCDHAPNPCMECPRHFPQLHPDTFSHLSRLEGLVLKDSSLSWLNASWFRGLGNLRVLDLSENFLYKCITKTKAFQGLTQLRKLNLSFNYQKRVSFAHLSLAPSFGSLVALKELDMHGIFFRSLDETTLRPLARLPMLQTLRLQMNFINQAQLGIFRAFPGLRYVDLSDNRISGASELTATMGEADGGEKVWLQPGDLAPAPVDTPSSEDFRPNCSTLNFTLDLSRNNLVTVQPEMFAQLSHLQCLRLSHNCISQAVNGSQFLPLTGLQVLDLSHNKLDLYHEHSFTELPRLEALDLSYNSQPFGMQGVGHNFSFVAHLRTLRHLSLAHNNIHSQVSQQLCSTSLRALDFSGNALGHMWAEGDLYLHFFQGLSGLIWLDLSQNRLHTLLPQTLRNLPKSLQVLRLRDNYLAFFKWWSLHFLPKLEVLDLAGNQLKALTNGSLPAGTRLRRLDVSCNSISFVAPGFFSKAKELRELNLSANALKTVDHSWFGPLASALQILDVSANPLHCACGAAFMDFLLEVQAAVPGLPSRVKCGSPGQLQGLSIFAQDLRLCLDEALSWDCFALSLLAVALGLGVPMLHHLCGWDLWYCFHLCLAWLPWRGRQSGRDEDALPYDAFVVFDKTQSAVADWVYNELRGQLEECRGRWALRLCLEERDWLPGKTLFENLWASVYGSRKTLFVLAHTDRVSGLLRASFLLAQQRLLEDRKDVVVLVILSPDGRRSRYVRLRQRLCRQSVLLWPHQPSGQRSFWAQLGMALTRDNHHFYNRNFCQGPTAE

[3] = molecular target: Toll-like receptor 2 (Homo sapiens) (UniProt O60603); assay: Agonist activity at human TLR2 stably expressed in HEK293 cells co-expressing secreted alkaline phosphatase assessed as NF-kappaB induction by liquid handler-assisted reporter gene assay; method in brief: as §1
[4] = molecular target: Toll-like receptor 3 (Homo sapiens) (UniProt O15455); assay: Agonist activity at human TLR3 stably expressed in HEK293 cells co-expressing secreted alkaline phosphatase assessed as NF-kappaB induction by liquid handler-assisted reporter gene assay; method in brief: as §1
[5] = molecular target: Toll-like receptor 4 (Homo sapiens) (UniProt O00206); assay: Agonist activity at human TLR4 stably expressed in HEK293 cells co-expressing secreted alkaline phosphatase assessed as NF-kappaB induction by liquid handler-assisted reporter gene assay; method in brief: as §1

Measured: Activity

Chain of Toll-like receptor 4 (Homo sapiens) (O00206 whole entry): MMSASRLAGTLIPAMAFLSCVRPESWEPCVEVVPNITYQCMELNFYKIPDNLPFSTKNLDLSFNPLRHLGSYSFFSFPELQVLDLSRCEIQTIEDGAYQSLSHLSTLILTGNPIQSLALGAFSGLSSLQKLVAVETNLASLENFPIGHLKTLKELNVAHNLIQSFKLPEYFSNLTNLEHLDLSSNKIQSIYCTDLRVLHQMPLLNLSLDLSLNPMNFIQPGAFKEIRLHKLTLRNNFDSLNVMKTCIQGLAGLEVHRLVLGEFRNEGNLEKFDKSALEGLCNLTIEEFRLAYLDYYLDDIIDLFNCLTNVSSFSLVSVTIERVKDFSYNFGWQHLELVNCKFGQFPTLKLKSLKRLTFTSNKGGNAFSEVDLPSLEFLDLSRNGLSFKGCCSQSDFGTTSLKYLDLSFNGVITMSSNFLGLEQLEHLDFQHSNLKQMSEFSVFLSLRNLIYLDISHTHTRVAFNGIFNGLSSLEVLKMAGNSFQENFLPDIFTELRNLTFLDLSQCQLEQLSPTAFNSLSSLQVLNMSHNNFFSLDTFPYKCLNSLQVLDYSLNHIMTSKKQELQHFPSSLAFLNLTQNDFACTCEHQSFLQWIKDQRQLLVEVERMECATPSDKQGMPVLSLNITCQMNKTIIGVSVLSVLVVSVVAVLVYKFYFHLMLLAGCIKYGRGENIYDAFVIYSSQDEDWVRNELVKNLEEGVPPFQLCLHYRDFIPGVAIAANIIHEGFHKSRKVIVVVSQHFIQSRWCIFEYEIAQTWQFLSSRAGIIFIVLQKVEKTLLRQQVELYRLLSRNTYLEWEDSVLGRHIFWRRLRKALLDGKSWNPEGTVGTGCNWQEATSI
Chain of Toll-like receptor 2 (Homo sapiens) (O60603 whole entry): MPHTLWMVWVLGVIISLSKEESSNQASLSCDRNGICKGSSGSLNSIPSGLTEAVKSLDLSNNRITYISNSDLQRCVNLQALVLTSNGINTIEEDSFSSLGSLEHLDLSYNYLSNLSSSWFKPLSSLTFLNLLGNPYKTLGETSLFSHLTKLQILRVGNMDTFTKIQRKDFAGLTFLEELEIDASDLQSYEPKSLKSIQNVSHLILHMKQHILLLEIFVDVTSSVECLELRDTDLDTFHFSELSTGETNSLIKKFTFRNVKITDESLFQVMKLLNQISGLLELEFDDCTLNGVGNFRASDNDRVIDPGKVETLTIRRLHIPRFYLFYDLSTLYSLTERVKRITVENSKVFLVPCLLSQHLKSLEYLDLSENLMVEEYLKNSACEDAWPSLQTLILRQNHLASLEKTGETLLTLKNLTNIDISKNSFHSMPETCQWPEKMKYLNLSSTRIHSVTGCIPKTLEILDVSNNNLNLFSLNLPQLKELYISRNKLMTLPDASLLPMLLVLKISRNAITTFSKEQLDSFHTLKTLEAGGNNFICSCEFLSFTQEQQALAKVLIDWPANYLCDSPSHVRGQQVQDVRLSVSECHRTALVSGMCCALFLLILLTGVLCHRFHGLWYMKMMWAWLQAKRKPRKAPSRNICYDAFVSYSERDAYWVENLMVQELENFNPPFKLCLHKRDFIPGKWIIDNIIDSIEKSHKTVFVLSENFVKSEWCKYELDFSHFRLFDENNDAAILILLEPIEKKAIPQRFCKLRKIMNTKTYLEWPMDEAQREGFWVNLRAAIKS
Chain of Toll-like receptor 3 (Homo sapiens) (O15455 whole entry): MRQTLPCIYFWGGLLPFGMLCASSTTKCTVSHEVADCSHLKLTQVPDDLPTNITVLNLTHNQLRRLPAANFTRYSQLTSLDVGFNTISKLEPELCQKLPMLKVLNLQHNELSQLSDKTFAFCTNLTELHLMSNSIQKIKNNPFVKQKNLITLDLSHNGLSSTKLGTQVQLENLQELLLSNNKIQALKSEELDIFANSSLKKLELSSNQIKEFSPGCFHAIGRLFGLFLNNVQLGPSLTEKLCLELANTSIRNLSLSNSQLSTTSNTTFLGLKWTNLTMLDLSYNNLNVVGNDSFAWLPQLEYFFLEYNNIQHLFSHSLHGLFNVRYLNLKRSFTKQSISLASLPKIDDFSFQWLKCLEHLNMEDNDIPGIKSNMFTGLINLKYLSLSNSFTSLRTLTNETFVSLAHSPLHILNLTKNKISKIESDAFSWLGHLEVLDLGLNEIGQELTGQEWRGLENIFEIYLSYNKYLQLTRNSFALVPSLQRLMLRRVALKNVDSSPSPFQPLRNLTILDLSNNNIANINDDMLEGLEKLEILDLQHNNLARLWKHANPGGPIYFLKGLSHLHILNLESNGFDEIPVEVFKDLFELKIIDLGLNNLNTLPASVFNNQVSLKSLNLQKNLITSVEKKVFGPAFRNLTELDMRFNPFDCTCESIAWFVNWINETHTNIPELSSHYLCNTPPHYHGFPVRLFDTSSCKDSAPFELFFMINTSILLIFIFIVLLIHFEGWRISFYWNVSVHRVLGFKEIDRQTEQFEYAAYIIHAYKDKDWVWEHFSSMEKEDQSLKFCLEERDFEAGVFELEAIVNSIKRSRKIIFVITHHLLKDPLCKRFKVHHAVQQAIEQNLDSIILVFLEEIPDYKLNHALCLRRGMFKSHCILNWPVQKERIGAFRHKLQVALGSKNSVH

CCCCCn1c(N)nc2c(C)cccc21
inactive: all assays above

CCCCCn1c(NC(C)=O)nc2ccccc21
inactive: all assays above

CCCCCn1c(N)nc2cnccc21
inactive: all assays above

CCCCCn1c(N)nc2c(Cc3ccccc3)cccc21
inactive: all assays above

NCc1cccc(Cn2c(N)nc3ccccc32)c1
inactive: all assays above

CCCCCn1c(N)nc2c(C(F)(F)F)cccc21
inactive: all assays above

CCCCOC(=O)n1c(N)nc2ccccc21
inactive: all assays above

CCCCCn1c(N)nc2ccc3ccccc3c21
inactive: all assays above

CCCCCn1c(N)nc2c(OCc3ccccc3)cccc21
inactive: all assays above

CCCCCn1c(N)nc2c(-c3ccccc3)cccc21
inactive: all assays above

CCCCCn1c(N)nc2c(F)cccc21
inactive: all assays above

CCCCCn1c(N)nc2ncccc21
inactive: all assays above

CCCCCn1c(N)nc2ccncc21
inactive: all assays above

CCCCCn1c(N)nc2cc3ccccc3cc21
inactive: all assays above

CCCCC1(O)C(N)=Nc2ccccc21 (stereo not given)
inactive: all assays above

CCCCC1C(N)=Nc2ccccc21.Cl (stereo not given)
inactive: all assays above

CCCCCn1c(N)nc2c(Cl)cccc21
inactive: all assays above

CCCCCn1c(N)nc2cccnc21
inactive: all assays above

CCCCCn1c(N)nc2c([N+](=O)[O-])cccc21
inactive: all assays above

CCCCCn1c(N)nc2c(Br)cccc21
inactive: all assays above

Nc1nc2ccccc2n1Cc1ccccc1
inactive: all assays above
